Source: ChEMBL document CHEMBL5303300, “EUbOPEN Chemogenomics Library - Multiplex” (2023)
Values joined by “and” are separate entries in the source; they are usually repeats but may differ in a detail not shown here. Identical values can stand only once.

System: HEK-293T
Experiment: Multiplex assay against HEK293T
Type: toxicity, cell-based
Details: human, number of replicates 2
Method in brief: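 Imaging took place on a CQ1 microscope at 37°C and 5% CO2 once compound had been added to live cells stained at seeding with Hoechst33342, BioTracker Green Microtubule Cytoskeleton Dye, MitoTracker Red and Annexin V Alexa Fluor 680. CellPathfinder machine-learning gating classed cells as Hoechst high-intensity objects or normal cells, classed normal cells as having healthy, pyknosed or fragmented nuclei, and classed pyknosed cells as mitotic or apoptotic. Tubulin, mitochondrial-mass and membrane-permeability phenotypes are per cents of the healthy-nucleus cells.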

[1] = 12 h, 1 µM, compound concentration 1 uM
[2] = 12 h, 10 µM, compound concentration 10 uM
[3] = 24 h, 1 µM, compound concentration 1 uM
[4] = 24 h, 10 µM, compound concentration 10 uM
[5] = 48 h, 1 µM, compound concentration 1 uM
[6] = 48 h, 10 µM, compound concentration 10 uM

## CCCN(CCc1cccs1)[C@H]1CCc2c(O)cccc2C1 [ROTIGOTINE]
[1]
  Population Apoptotic (%): 43% and 35%
  Population Fragmented Nuclei (%): 3% and 1%
  Population Healthy Nuclei (%): 83% and 85%
  Population Hoechst High Intensity Objects (%): 9% and 5%
  Population Membrane Permeable-Phenotype (%): 1% and 2%
  Population Mitochondria Different-Phenotype (%): 13% and 14%
  Population Mitotic Cells (%): 56% and 64%
  Population Normal (%): 90% and 94%
  Population Pyknosed Nuclei (%): 12%
  Population Tubulin-Different-Phenotype (%): 50% and 48%
  Total Cell Count: 619 and 758
[2]
  Population Apoptotic (%): 39% and 66%
  Population Fragmented Nuclei (%): 3% and 2%
  Population Healthy Nuclei (%): 88%
  Population Hoechst High Intensity Objects (%): 8% and 5%
  Population Membrane Permeable-Phenotype (%): 4% and 2%
  Population Mitochondria Different-Phenotype (%): 13% and 17%
  Population Mitotic Cells (%): 60% and 33%
  Population Normal (%): 91% and 94%
  Population Pyknosed Nuclei (%): 7% and 8%
  Population Tubulin-Different-Phenotype (%): 66% and 65%
  Total Cell Count: 592 and 535
[3]
  Population Apoptotic (%): 20% and 41%
  Population Fragmented Nuclei (%): 6% and 5%
  Population Healthy Nuclei (%): 89% and 88%
  Population Hoechst High Intensity Objects (%): 8%
  Population Membrane Permeable-Phenotype (%): 2%
  Population Mitochondria Different-Phenotype (%): 3%
  Population Mitotic Cells (%): 80% and 58%
  Population Normal (%): 91%
  Population Pyknosed Nuclei (%): 3% and 6%
  Population Tubulin-Different-Phenotype (%): 30% and 32%
  Total Cell Count: 1198 and 930
[4]
  Population Apoptotic (%): 25% and 32%
  Population Fragmented Nuclei (%): 5% and 7%
  Population Healthy Nuclei (%): 89% and 86%
  Population Hoechst High Intensity Objects (%): 8% and 9%
  Population Membrane Permeable-Phenotype (%): 2% and 4%
  Population Mitochondria Different-Phenotype (%): 9% and 5%
  Population Mitotic Cells (%): 74% and 67%
  Population Normal (%): 91% and 90%
  Population Pyknosed Nuclei (%): 5%
  Population Tubulin-Different-Phenotype (%): 50% and 47%
  Total Cell Count: 859 and 863
[5]
  Population Apoptotic (%): 5% and 13%
  Population Fragmented Nuclei (%): 18% and 11%
  Population Healthy Nuclei (%): 79% and 85%
  Population Hoechst High Intensity Objects (%): 9% and 10%
  Population Membrane Permeable-Phenotype (%): 5% and 3%
  Population Mitochondria Different-Phenotype (%): 0%
  Population Mitotic Cells (%): 94% and 86%
  Population Normal (%): 90% and 89%
  Population Pyknosed Nuclei (%): 2%
  Population Tubulin-Different-Phenotype (%): 11% and 17%
  Total Cell Count: 3231 and 2107
[6]
  Population Fragmented Nuclei (%): 22% and 16%
  Population Healthy Nuclei (%): 76% and 81%
  Population Hoechst High Intensity Objects (%): 9% and 8%
  Population Membrane Permeable-Phenotype (%): 7% and 6%
  Population Mitochondria Different-Phenotype (%): 0% and 1%
  Population Mitotic Cells (%): 83% and 95%
  Population Normal (%): 90% and 91%
  Population Pyknosed Nuclei (%): 1% and 2%
  Population Tubulin-Different-Phenotype (%): 22% and 24%
  Total Cell Count: 2378 and 2001

## CC(C)N(CCCCOCC(=O)NS(C)(=O)=O)c1cnc(-c2ccccc2)c(-c2ccccc2)n1 [SELEXIPAG]
[1]
  Population Apoptotic (%): 50% and 55%
  Population Fragmented Nuclei (%): 3% and 4%
  Population Healthy Nuclei (%): 81% and 80%
  Population Hoechst High Intensity Objects (%): 8% and 6%
  Population Membrane Permeable-Phenotype (%): 2%
  Population Mitochondria Different-Phenotype (%): 17% and 14%
  Population Mitotic Cells (%): 49% and 44%
  Population Normal (%): 91% and 93%
  Population Pyknosed Nuclei (%): 14% and 15%
  Population Tubulin-Different-Phenotype (%): 52% and 41%
  Total Cell Count: 669 and 660
[2]
  Population Apoptotic (%): 58% and 64%
  Population Fragmented Nuclei (%): 5% and 6%
  Population Healthy Nuclei (%): 80% and 81%
  Population Hoechst High Intensity Objects (%): 9% and 10%
  Population Membrane Permeable-Phenotype (%): 1% and 0%
  Population Mitochondria Different-Phenotype (%): 14% and 15%
  Population Mitotic Cells (%): 41% and 35%
  Population Normal (%): 90% and 89%
  Population Pyknosed Nuclei (%): 14% and 11%
  Population Tubulin-Different-Phenotype (%): 51% and 44%
  Total Cell Count: 616 and 713
[3]
  Population Apoptotic (%): 46% and 55%
  Population Fragmented Nuclei (%): 6% and 7%
  Population Healthy Nuclei (%): 83% and 81%
  Population Hoechst High Intensity Objects (%): 7% and 8%
  Population Membrane Permeable-Phenotype (%): 2% and 1%
  Population Mitochondria Different-Phenotype (%): 4% and 3%
  Population Mitotic Cells (%): 53% and 45%
  Population Normal (%): 92% and 91%
  Population Pyknosed Nuclei (%): 9% and 11%
  Population Tubulin-Different-Phenotype (%): 27% and 22%
  Total Cell Count: 1034 and 989
[4]
  Population Apoptotic (%): 50% and 54%
  Population Fragmented Nuclei (%): 13% and 7%
  Population Healthy Nuclei (%): 77% and 82%
  Population Hoechst High Intensity Objects (%): 10% and 9%
  Population Membrane Permeable-Phenotype (%): 2% and 1%
  Population Mitochondria Different-Phenotype (%): 2% and 5%
  Population Mitotic Cells (%): 50% and 45%
  Population Normal (%): 89% and 90%
  Population Pyknosed Nuclei (%): 8% and 9%
  Population Tubulin-Different-Phenotype (%): 13% and 24%
  Total Cell Count: 1214 and 906
[5]
  Population Apoptotic (%): 13% and 14%
  Population Fragmented Nuclei (%): 12% and 10%
  Population Healthy Nuclei (%): 83% and 86%
  Population Hoechst High Intensity Objects (%): 8%
  Population Membrane Permeable-Phenotype (%): 4% and 5%
  Population Mitochondria Different-Phenotype (%): 0%
  Population Mitotic Cells (%): 86% and 85%
  Population Normal (%): 91%
  Population Pyknosed Nuclei (%): 3%
  Population Tubulin-Different-Phenotype (%): 7%
  Total Cell Count: 2736 and 2374
[6]
  Population Apoptotic (%): 25% and 19%
  Population Fragmented Nuclei (%): 25% and 22%
  Population Healthy Nuclei (%): 71% and 75%
  Population Hoechst High Intensity Objects (%): 9%
  Population Membrane Permeable-Phenotype (%): 5% and 7%
  Population Mitochondria Different-Phenotype (%): 0%
  Population Mitotic Cells (%): 74% and 80%
  Population Normal (%): 90%
  Population Pyknosed Nuclei (%): 2%
  Population Tubulin-Different-Phenotype (%): 8% and 13%
  Total Cell Count: 3157 and 2195
